Source: paper PMC4400215 (Antiviral therapy, 2014)
Values after ≈ are worked out from the molar mass of the structure shown. Values joined by “and” are separate entries in the source; they are usually repeats but may differ in a detail not shown here. Equal values may be shown once. Read-outs that look alike come from different tables or passages of the source.

Key:
HCV [1] = conditions: monotherapy, doses of 200 and 500 mg/day; cited from earlier work
HCV [2] = conditions: 200 mg tid, multiscale model; cited from earlier work
HCV genotype 1 [3] = type: in vivo, Hepatitis C virus; conditions: 14 days
Outline: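 Reanalysed phase 1 data. Chronically infected patients were randomised 8:2 to oral test compound or placebo for 14 days, and placebo recipients were excluded. HCV RNA was measured in blood drawn at 0, 2, 4, 6, 8, 12, 16, 24, 26, 28, 30, 48 and 52 h, on days 6 and 8 pre- and post-dose, and on day 13.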

HCV [4] = assay: PK/VK model fitted to HCV RNA kinetics during danoprevir monotherapy; type: in vivo, Hepatitis C virus; conditions: for minimal effectiveness: at Cmin
[5] = Two-compartment population PK model fitted to danoprevir plasma concentrations; type: in vivo, patients
HCV [6] = conditions: in combination with mericitabine, 14 days, no viral breakthrough; cited from earlier work
HCV genotype 1 [7] = conditions: cited from earlier work
HCV [8] = assay: Varying effectiveness; type: in vivo, Hepatitis C virus; conditions: VE model
Outline: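 Standard viral kinetic model with constant target cells, fitted to log10 viral load only, without PK data. Effectiveness = Dose/(ED50+Dose)·(1−e^(−kt)), where Dose is the total daily amount. Population mixed-effects fit by maximum likelihood. Per-patient effectiveness was averaged over days 0–2 and 0–14, then over each cohort. First-phase decline = −log10(1−ε).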

[9] = Cohort 5: 300 mg bid, non-responder
[10] = PK/VK model, Cohort 1: 100 mg bid, TN
[11] = PK/VK model, Cohort 2: 100 mg tid, TN
[12] = PK/VK model, Cohort 3: 200 mg bid, TN
[13] = PK/VK model, Cohort 4: 200 mg tid, TN
[14] = PK/VK model, Cohort 5: 300 mg bid, non-responder
[15] = after first intake, 100 mg bid dose

COc1ccc2c(O[C@@H]3C[C@H]4C(=O)N[C@]5(C(=O)O)C[C@H]5/C=C\CCCCC[C@H](NC(=O)OC5CCCC5)C(=O)N4C3)cc(-c3csc(NC(C)C)n3)nc2c1 [ciluprevir]
δ (second phase decline) (HCV [1]): 0.22 to 0.36 day⁻¹

CC(C)(C)OC(=O)N[C@H]1CCCCC/C=C\[C@@H]2C[C@@]2(C(=O)NS(=O)(=O)C2CC2)NC(=O)[C@@H]2C[C@@H](OC(=O)N3Cc4cccc(F)c4C3)CN2C1=O [danoprevir]
effectiveness in blocking intracellular replication (HCV [2]): 99.2%
enhancement of viral RNA degradation (HCV [2]): about 5 fold
mean effectiveness on viral secretion (HCV [2]): 56%
Total viral decline (median) (HCV genotype 1 [3]; Cohort 1: 100 mg bid, treatment-naïve): 2.0 Log10 IU/mL
Total viral decline (median) (HCV genotype 1 [3]; Cohort 2: 100 mg tid, TN): 2.7 Log10 IU/mL
Total viral decline (median) (HCV genotype 1 [3]; Cohort 4: 200 mg tid, TN): 3.9 Log10 IU/mL
Total viral decline (median) (HCV genotype 1 [3]; [9]): 2.7 Log10 IU/mL
final effectiveness in blocking viral production (HCV [4]; 200 mg tid): 99.4%
Average effectiveness over the first 2 days of dosing ε2 (HCV [4]; [10]): 0.946
Average effectiveness over the full 14-day dosing period ε14 (HCV [4]; [10]): 0.95 and 0.953
Predicted first-phase log decline, i.e. −log10(1−ε2) (HCV [4]; [10]): 1.27 log10
Average effectiveness over the first 2 days of dosing ε2 (HCV [4]; [11]): 0.981
Average effectiveness over the full 14-day dosing period ε14 (HCV [4]; [11]): 0.990
Predicted first-phase log decline, i.e. −log10(1−ε2) (HCV [4]; [11]): 1.72 log10
Average effectiveness over the first 2 days of dosing ε2 (HCV [4]; [12]): 0.966
Average effectiveness over the full 14-day dosing period ε14 (HCV [4]; [12]): 0.974
Predicted first-phase log decline, i.e. −log10(1−ε2) (HCV [4]; [12]): 1.47 log10
Average effectiveness over the first 2 days of dosing ε2 (HCV [4]; [13]): 0.985
Average effectiveness over the full 14-day dosing period ε14 (HCV [4]; [13]): 0.994
Predicted first-phase log decline, i.e. −log10(1−ε2) (HCV [4]; [13]): 1.83 log10
Average effectiveness over the first 2 days of dosing ε2 (HCV [4]; [14]): 0.974
Average effectiveness over the full 14-day dosing period ε14 (HCV [4]; [14]): 0.982
Predicted first-phase log decline, i.e. −log10(1−ε2) (HCV [4]; [14]): 1.58 log10
minimal effectiveness (HCV [4]; PK/VK model, cohort 1 (lowest dose)): 0.706
minimal effectiveness (HCV [4]; PK/VK model, cohort 4 (highest dose)): 0.877
EC50 (plasma concentration at which effectiveness is 0.5 times its maximum) (HCV [4]; PK/VK model, in vivo, h=1, population estimate±standard error): 0.0082 ± 0.0024 ng/mL (≈ 0.0112 nM)
δ (loss rate of infected cells, slope of second phase decline) (HCV [4]; PK/VK model, population estimate±standard error, all cohorts): 0.18 day⁻¹ and 0.18 ± 0.024 day⁻¹
time to reach 95% of final effectiveness (HCV [4]; [15]): ≤ 30 min
time to reach 99% of final effectiveness (HCV [4]; [15]): ≤ 36 min
patients showing a rapid second phase (δ > 0.3 d^−1) (HCV [4]; all cohorts): 30%
time to reach 99% of the final effectiveness (HCV [4]; model prediction, all doses): less than 1 hr
Cmax ([5]; human, plasma, oral): 2.67 to 589 ng/mL
Vd/F ([5]; human, plasma, oral): 2100 ± 360 L
k el ([5]; human, plasma, oral): 0.000283 s⁻¹
k21 (backward rate constant between compartments) ([5]; population estimate±standard error, all cohorts): 0.81 h⁻¹ and 0.81 ± 0.17 h⁻¹
Tlag (post-dose lag-time) ([5]; population estimate±standard error, all cohorts, oral): 0.50 h and 0.50 ± 0.057 h
Tk0 (time over which danoprevir is absorbed) ([5]; population estimate±standard error, all cohorts, zero-order absorption): 0.58 h and 0.58 ± 0.13 h
viral RNA decline (HCV [6]): 5 logs
cure rates (HCV genotype 1 [7]; genotype 1, with IFN and ribavirin, boosted with ritonavir): up to 93%
cure rates (HCV genotype 1 [7]; patients infected with genotype 1, in combination with IFN and ribavirin): up to 85%
Average effectiveness over the first 2 days of dosing ε2 (HCV [8]; Cohort 1: 100 mg bid, TN): 0.973
Average effectiveness over the full 14-day dosing period ε14 (HCV [8]; Cohort 1: 100 mg bid, TN): 0.976
Predicted first-phase log decline, i.e. −log10(1−ε2) (HCV [8]; Cohort 1: 100 mg bid, TN): 1.57 log10
Average effectiveness over the first 2 days of dosing ε2 (HCV [8]; Cohort 2: 100 mg tid, TN): 0.982
Average effectiveness over the full 14-day dosing period ε14 (HCV [8]; Cohort 2: 100 mg tid, TN): 0.984
Predicted first-phase log decline, i.e. −log10(1−ε2) (HCV [8]; Cohort 2: 100 mg tid, TN): 1.74 log10
Average effectiveness over the first 2 days of dosing ε2 (HCV [8]; Cohort 3: 200 mg bid, TN): 0.985
Average effectiveness over the full 14-day dosing period ε14 (HCV [8]; Cohort 3: 200 mg bid, TN): 0.988
Predicted first-phase log decline, i.e. −log10(1−ε2) (HCV [8]; Cohort 3: 200 mg bid, TN): 1.82 log10
Average effectiveness over the first 2 days of dosing ε2 (HCV [8]; Cohort 4: 200 mg tid, TN): 0.990
Average effectiveness over the full 14-day dosing period ε14 (HCV [8]; Cohort 4: 200 mg tid, TN): 0.992
Predicted first-phase log decline, i.e. −log10(1−ε2) (HCV [8]; Cohort 4: 200 mg tid, TN): 2.00 log10
Average effectiveness over the first 2 days of dosing ε2 (HCV [8]; [9]): 0.990
Average effectiveness over the full 14-day dosing period ε14 (HCV [8]; [9]): 0.992
Predicted first-phase log decline, i.e. −log10(1−ε2) (HCV [8]; [9]): 2.00 log10
ED50 (daily dose leading to 50% of the maximal effectiveness) (HCV [8]; estimate±standard error): 4.85 ± 1.4 mg/day
k (rate constant for effectiveness increase) (HCV [8]; estimate±standard error): 29.1 ± 13.0 day⁻¹ and 29.1 ± 13 day⁻¹
δ (loss rate of infected cells) (HCV [8]; estimate±standard error): 0.184 ± 0.03 day⁻¹
final population effectiveness (HCV [8]; highest dose given to treatment-naïve patients (cohort 4)): 0.992
final population effectiveness (HCV [8]; lowest dose (cohort 1)): 0.976
